{
  "source": "ChEMBL document CHEMBL3779787",
  "about": "“Amorfrutin C Induces Apoptosis and Inhibits Proliferation in Colon Cancer Cells through Targeting Mitochondria” (J Nat Prod, 2016)",
  "key": {"HT-29 [1]": {"system": "HT-29", "test": "Induction of apoptosis in human HT-29 cells assessed as phosphatidylserine externalization at 20 uM after 48 hrs by annexin V-FLUOS/propidium iodide staining-based flow cytometry (reference value: 8%)", "assay_type": "functional"}, "[2]": {"test": "Antiproliferative activity against human PC3 cells assessed as cellular DNA content after 72 hrs by CyQUANT NF fluorescence assay relative to control", "assay_type": "functional, PC-3", "method_in_brief": "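Cells seeded at 750 (HT-29), 250 (PC-3) or 900 (T84, MCF7) cells/well, treated next day with concentration series for 72 h (HT-29, PC-3) or 96 h (T84, MCF7). Relative cell number from cellular DNA content by fluorescent DNA-binding dye. Variable-slope fit; efficiency = maximal inhibition (100% − Bottom) vs untreated; IC50 relative to the compound's own maximal efficiency.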"}, "HT-29 [3]": {"system": "HT-29", "test": "Upregulation of p21/Cip1 expression in human HT-29 cells at 10 uM after 48 hrs by immunoblotting method", "assay_type": "functional, cell-based", "method_in_brief": "(§1)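 HT-29 cells exposed 48 h to 10 μM compound. Whole-cell protein lysates probed for cell-cycle modulators by immunoblotting.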"}, "HT-29 [4]": {"system": "HT-29", "test": "Upregulation of p27/Kip1 expression in human HT-29 cells at 10 uM after 48 hrs by immunoblotting method", "assay_type": "functional, cell-based", "method_in_brief": "as §1"}, "[5]": {"target": "T1, Peroxisome proliferator-activated receptor delta (Homo sapiens, UniProt Q03181)", "T1 sequence (Q03181 whole entry)": "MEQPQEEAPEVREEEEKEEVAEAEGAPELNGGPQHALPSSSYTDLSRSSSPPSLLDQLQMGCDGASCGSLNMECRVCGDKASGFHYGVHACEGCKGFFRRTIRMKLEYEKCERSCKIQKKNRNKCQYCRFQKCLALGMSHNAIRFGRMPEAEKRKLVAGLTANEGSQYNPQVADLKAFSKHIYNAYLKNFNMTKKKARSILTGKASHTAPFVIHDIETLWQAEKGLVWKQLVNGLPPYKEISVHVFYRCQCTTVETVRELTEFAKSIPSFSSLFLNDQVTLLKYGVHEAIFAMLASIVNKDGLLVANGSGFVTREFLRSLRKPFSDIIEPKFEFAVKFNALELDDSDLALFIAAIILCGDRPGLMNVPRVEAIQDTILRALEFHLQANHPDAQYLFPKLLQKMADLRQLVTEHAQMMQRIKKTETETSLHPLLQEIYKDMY", "test": "Competitive binding affinity to PPARbeta/delta (unknown origin) by TR-FRET assay"}, "HT-29 [6]": {"system": "HT-29", "test": "Induction of apoptosis in human HT-29 cells at 30 uM after 24 hrs by annexin V-FLUOS/propidium iodide staining-based flow cytometry in presence of PPAR siRNA", "assay_type": "functional, cell-based", "method_in_brief": "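HT-29 transfected with PPARα/β/δ/γ siRNA pool (10 nM each) or 30 nM nonspecific siRNA, seeded 150 000 cells/well. After 48 h, 30 μM compound added for a further 24 h. Phosphatidylserine externalization by annexin V flow cytometry; means ± SEM, n = 6.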"}, "HT-29 [7]": {"system": "HT-29", "test": "Induction of ROS generation in human HT-29 cells at 30 uM by CM-H2DCFDA staining-based fluorescence assay", "assay_type": "functional, cell-based", "method_in_brief": "(§2)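 HT-29 (15 000 cells/well) loaded with 50 μM CM-H2DCFDA in PBS for 30 min at 37 °C, washed, then 60 min in phenol red-free DMEM/F-12. 30 μM compound added alone or with NAC 1 mM, GSH 2.5 mM, D3T 25 μM, α-tocopherol 50 μM or ascorbic acid 500 μM. Fluorescence 485/530 nm read kinetically at 37 °C for 22 h; area under curve; means ± SEM, n = 7.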"}, "HT-29 [8]": {"system": "HT-29", "test": "Induction of ROS generation in human HT-29 cells at 30 uM by CM-H2DCFDA staining-based fluorescence assay in presence of ascorbic acid", "assay_type": "functional, cell-based", "method_in_brief": "as §2"}, "HT-29 [9]": {"system": "HT-29", "test": "Induction of apoptosis in human HT-29 cells at 30 uM after 24 hrs by annexin V-FLUOS/propidium iodide staining-based flow cytometry in presence of 3H-1,2-dithiole-3-thione", "assay_type": "functional, cell-based", "method_in_brief": "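HT-29 treated 24 h with 30 μM with or without antioxidant (NAC 1 mM, D3T 25 μM). Apoptosis by annexin V/propidium iodide flow cytometry; means ± SEM, n = 3.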"}, "HT-29 [10]": {"system": "HT-29", "test": "Increase in mitochondrial oxygen consumption in human HT-29 cells at 2 to 10 uM measured for 20 to 60 mins by time-resolved fluorescence assay", "assay_type": "functional, cell-based", "method_in_brief": "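HT-29 at 80 000 cells/well in phenol red-free DMEM/F-12 with oxygen-sensitive lifetime probe, compound added, wells sealed with mineral oil. Time-resolved fluorescence at 37 °C, 90 s intervals for 150 min. Lifetime slope over 20–60 min expressed relative to untreated cells; means ± SEM, n = 8.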"}},
  "note": "Activity calls are given as the source filed them. The calls are words filed in the database; no cut-off is given here.",
  "data": [
    {"smiles": "COc1c(CC=C(C)C)c(O)c(C(=O)O)c(CCc2ccccc2)c1CC=C(C)C", "values": [
      {"measurement": "Activity", "setting": "HT-29 [1]", "value": 44, "unit": "%"},
      {"measurement": "Efficacy", "setting": "[2]", "value": 95, "unit": "%"},
      {"measurement": "Activity", "setting": "HT-29 [3]", "value": "Active"},
      {"measurement": "Activity", "setting": "HT-29 [4]", "value": "Active"},
      {"measurement": "Ki", "setting": "[5]", "value": 5.2, "unit": "µM"},
      {"measurement": "Activity", "setting": "HT-29 [6]", "value": "Active"},
      {"measurement": "Activity", "setting": "HT-29 [7]", "value": "Active"},
      {"measurement": "Activity", "setting": "HT-29 [8]", "value": "inactive"},
      {"measurement": "Activity", "setting": "HT-29 [9]", "value": "Active"},
      {"measurement": "Activity", "setting": "HT-29 [10]", "value": "Active"}
    ]}
  ]
}
